Measurements taken from ChEMBL document CHEMBL4261487, “Small structural changes of the imidazopyridine diacylglycerol acyltransferase 2 (DGAT2) inhibitors produce an improved safety profile” (Medchemcomm, 2017).
Blank lines part the entries; values can stand above or below the compound they belong to.

Experiments:
[1] = Plasma clearance in beagle dog at 1 mg/kg, iv; format: ADME, organism-based, Canis lupus familiaris
Rattus norvegicus [2] = test: In vivo DGAT2 inhibition in po dosed sucrose-fed rat assessed as decrease in plasma triglyceride levels after 2 hrs; format: functional, organism-based
In short: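 Rats fed a high-sucrose diet, single oral dose of test article or vehicle; plasma TG measured in tail-vein blood 2 h post dose; n = 7–8 per group; results as percent change from vehicle group, one-way ANOVA with Dunnett's test.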

Canis familiaris [3] = test: Toxicity in telemetered beagle dog assessed as emesis at 5 to 50 mg/kg administered via oral gavage measured within 4 hrs of dosing; format: organism-based, Canis lupus familiaris; settings: in vivo
[4] = Fraction unbound in rat plasma; format: ADME, cell-free
Canis familiaris [5] = test: Toxicity in telemetered beagle dog assessed as increase in diastolic pressure at 5 mg/kg administered via oral gavage measured during 4 hrs of post dosing; format: organism-based, Canis lupus familiaris; settings: in vivo
[6] = Apparent intrinsic clearance in human hepatocytes assessed per million cells; format: ADME, cell-based, Hepatocyte
Canis familiaris [7] = test: Toxicity in telemetered beagle dog assessed as increase in systolic pressure at 5 mg/kg administered via oral gavage measured during 4 hrs of post dosing; format: organism-based, Canis lupus familiaris; settings: in vivo
Canis familiaris [8] = test: Unbound Cmax in beagle dog at 30 mg/kg, po qd administered for 1 month; format: ADME, organism-based, Canis lupus familiaris; settings: in vivo
In short: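 One-month dog toxicity study with once-daily oral dosing. Toxicity groups were 2/sex/dose, and unbound peak exposure was taken from toxicokinetic sampling.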

Canis familiaris [9] = test: Unbound AUC in beagle dog at 3 mg/kg, po qd administered for 1 month; format: ADME, organism-based, Canis lupus familiaris; settings: in vivo
In short: (§1)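 Beagle dogs were dosed orally once daily in a 14-day exploratory study or 1-month toxicity studies. Steady-state systemic exposure over the 24 h dosing interval is reported as the mean of male and female values combined.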

[10] = Ratio of Cmax in beagle dog at 10 mg/kg, po qd administered for 1 month to IC50 for in vitro inhibition of dog DGAT2; format: organism-based, Canis lupus familiaris; settings: in vivo
In short: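 One-month toxicity study in Beagle dogs with N = 2/sex/dose. Plasma exposure at each dose level was referenced to the dog DGAT2 enzymatic IC50, reported as the geometric mean of at least three replicates.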

Canis familiaris [11] = test: Unbound Cmax in telemetered beagle dog at 50 mg/kg administered via oral gavage measured over 24 hrs; format: ADME, organism-based, Canis lupus familiaris; settings: in vivo
In short: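 Telemetered Beagle dogs given oral doses, with blood pressure and heart rate monitored after dosing alongside plasma exposure.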

[12] = target: T1, Diacylglycerol O-acyltransferase 2 (Homo sapiens, UniProt Q96PD7); test: Inhibition of human DGAT2
T1 sequence (Q96PD7 whole entry): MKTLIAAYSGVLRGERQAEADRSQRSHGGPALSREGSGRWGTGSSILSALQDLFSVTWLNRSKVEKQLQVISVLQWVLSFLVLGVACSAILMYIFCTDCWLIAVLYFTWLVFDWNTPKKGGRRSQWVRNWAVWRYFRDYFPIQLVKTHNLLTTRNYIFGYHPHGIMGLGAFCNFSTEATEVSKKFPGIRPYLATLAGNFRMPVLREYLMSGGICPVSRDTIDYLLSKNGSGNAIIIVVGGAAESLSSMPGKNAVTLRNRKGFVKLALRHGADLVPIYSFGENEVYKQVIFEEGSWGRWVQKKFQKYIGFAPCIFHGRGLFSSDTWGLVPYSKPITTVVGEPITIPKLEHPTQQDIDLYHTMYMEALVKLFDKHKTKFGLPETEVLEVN
In short: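 IC50 against human DGAT2 in an enzymatic assay, reported as the geometric mean of at least three replicates with SEM.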

Rattus norvegicus [13] = test: Toxicity in Wistar Han IGS rat assessed as foamy macrophage accumulation in lung at 500 mg/kg, po qd administered for 14 days; format: organism-based; settings: in vivo, 336 h
In short: (§2)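 Wistar Han rats, daily oral dosing for 14 days (5/sex/dose) or 1 month (10/sex/dose); microscopic findings reported as incidence by sex, plus organ weights.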

Canis familiaris [14] = test: Unbound AUC in beagle dog at 50 mg/kg, po qd administered for 1 month; format: ADME, organism-based, Canis lupus familiaris; settings: in vivo; in short: as §1
Canis familiaris [15] = test: Toxicity in telemetered beagle dog assessed as change in heart rate at 5 mg/kg administered via oral gavage measured over 24 hrs; format: organism-based, Canis lupus familiaris; settings: in vivo
Rattus norvegicus [16] = test: Toxicity in Wistar Han IGS rat assessed as gastric ulcer at 500 mg/kg, po qd administered for 14 days; format: organism-based; settings: in vivo, 336 h; in short: as §2
Canis familiaris [17] = test: Toxicity in beagle dog assessed as body weight gain at 150 mg/kg, po qd administered for 10 days; format: organism-based, Canis lupus familiaris; settings: in vivo, 240 h
Canis familiaris [18] = test: Toxicity in beagle dog assessed as body weight gain at 100 mg/kg, po qd administered starting on day 11 post 150 mg/kg dosing period and continuing for 20 days; format: organism-based, Canis lupus familiaris; settings: in vivo, 480 h
Canis familiaris [19] = test: Toxicity in telemetered beagle dog assessed as increase in systolic pressure at 10 mg/kg administered via oral gavage measured over 24 hrs; format: organism-based, Canis lupus familiaris; settings: in vivo
[20] = Toxicity in po dosed beagle dog administered as qd for 14 days; format: organism-based, Canis lupus familiaris; settings: in vivo
Canis familiaris [21] = test: Toxicity in telemetered beagle dog assessed as foamy salivation at 20 mg/kg, iv administered as single bolus dose over 2 mins; format: organism-based, Canis lupus familiaris; settings: in vivo
Rattus norvegicus [22] = test: Toxicity in Wistar Han IGS rat assessed as increase in heart weight at 60 to 300 mg/kg, po qd administered for 1 month; format: organism-based; settings: in vivo; in short: as §2
Rattus norvegicus [23] = test: Unbound AUC in Wistar Han IGS rat at 300 mg/kg, po qd administered for 1 month; format: ADME, organism-based; settings: in vivo
In short: (§3)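 Wistar Han rats were dosed orally once daily for 14 days (exploratory, 5/sex/dose) or 1 month (toxicity, 10/sex/dose). Toxicokinetic satellite animals (3–4/sex/dose) were used, and steady-state systemic exposure is given as the mean of male and female values combined.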

Canis familiaris [24] = test: Unbound AUC in beagle dog at 300 mg/kg, po qd administered for 14 days; format: ADME, organism-based, Canis lupus familiaris; settings: in vivo, 336 h; in short: as §1
Canis familiaris [25] = test: Toxicity in telemetered beagle dog assessed as increase in heart rate at 75 mg/kg administered via oral gavage measured over 24 hrs; format: organism-based, Canis lupus familiaris; settings: in vivo
Canis familiaris [26] = test: Unbound Cmax in beagle dog at 50 mg/kg, po qd administered for 1 month; format: ADME, organism-based, Canis lupus familiaris; settings: in vivo
In short: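 Beagle dogs were given the compound orally once daily for 1 month in a toxicity study, with 2 dogs per sex per dose group. Plasma exposure was measured at steady state across the 24 h dosing interval.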

Rattus norvegicus [27] = test: Unbound Cmax in Wistar Han IGS rat at 10 mg/kg, po qd administered for 14 days; format: ADME, organism-based; settings: in vivo, 336 h; in short: as §3
Rattus norvegicus [28] = test: In vivo inhibition of DGAT2 in Wistar Han IGS rat assessed as coverage of in vitro IC50 for rat DGAT2 at 100 mg/kg, po qd administered for 14 days; format: functional; set-up: scale not given: the % may be the effect or the level left
In short: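 Wistar Han rats, once-daily oral dosing for 14 days (exploratory, 5/sex/dose) or 1 month (10/sex/dose); toxicokinetics in 3–4/sex/dose with sexes combined; coverage is the average % above rat DGAT2 IC50 at steady state over the 24 h dosing interval.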

clearance [1]: 4 mL/min/kg | fraction unbound [4]: 0.14 | CLH(app) [6]: 16.1 µL/min | fCmax (Canis familiaris [8]): 3.76 µM | fAUC (Canis familiaris [9]): 797 ng·h/mL | Ratio [10]: 31 | IC50 [12]: 20 nM
SMILES: C[C@@H](c1nc2ccc(N3CCC[C@@H](C(=O)N4CCCC4)C3)nc2[nH]1)n1cc(Cl)cn1
inhibition (Rattus norvegicus [2]): Dose-dependent effect | Activity (Canis familiaris [3]): Toxic | Activity (Canis familiaris [5]): 4 to 6 mmHg | Activity (Canis familiaris [7]): 4 to 6 mmHg | fCmax (Canis familiaris [11]): 4.7 µM

SMILES: CS(=O)(=O)O.O=C([C@@H]1CCCN(c2ccc3nc(C4(n5cc(Cl)cn5)CC4)[nH]c3n2)C1)N1CCCC1
Activity (Rattus norvegicus [13]): Toxic | fAUC (Canis familiaris [14]): 57500 ng·h/mL | Activity (Canis familiaris [15]): Non-Toxic | Activity (Rattus norvegicus [16]): Toxic | Activity (Canis familiaris [17]): Toxic | Activity (Canis familiaris [18]): Non-Toxic | Activity (Canis familiaris [19]): 3 mmHg | MTD at 336 h [20]: 75 mg/kg/day | Activity (Canis familiaris [21]): Non-Toxic | Activity (Rattus norvegicus [22]): Toxic | fAUC (Rattus norvegicus [23]): 62500 ng·h/mL | fAUC (Canis familiaris [24]): 78300 ng·h/mL | Activity (Canis familiaris [25]): 8 to 30 bpm | fCmax (Canis familiaris [26]): 12.7 µM | fCmax (Rattus norvegicus [27]): 390 nM | Activity (Rattus norvegicus [28]): 98%
